# Screening results as filed in PubChem BioAssay.
# The list is not random: actives were taken first. Their share in the collection is about 3.9%.
# 697 NFkB inh = inhibitors of PMA/ionomycin-induced NF-kB reporter, 697 cells, primary screen, B-cell NF-kB inhibitor project, cell-based, luminescence, uHTS; 697 B-cell NF-kB luciferase reporter, 16 h; 330,000 tested, 0.33% active; inhibition, % at 4 µM; in the data active = inhibition above about 35%
# UPR XBP1 act = activators of adaptive XBP1 UPR arm, primary screen, cell-based, CHO-XBP1 luciferase reporter, luminescence, uHTS. AID 463104, 2010. 330,000 tested, 0.33% active. IRE1-XBP1 UPR activation; percent of tunicamycin response, DMSO as zero. activation, % at 20 µM;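 active = versus positive control, 20 µM dose yields 30% or more activation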;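 also: 100% = tunicamycin at 10 µg/mL and 0% = DMSO only wells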
#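 Material – CHO cell line with stable XBP1 luciferase reporter · Buffer or medium – F12 plus 10% FBS · Compound – single point, 20 µM final compound, 1% DMSO · Schedule – 16-18 h cell attachment at 37 °C, then 6 h compound exposure · Signal – Steady-Glo luminescence read · Benchmarks – high control tunicamycin 10 µg/mL final, low control DMSO vehicle only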
# Gli-Sufu block = Gli-Sufu pathway antagonists, primary screen, luciferase luminescence, Sufu-KO-LIGHT cells, uHTS; Sufu-KO-LIGHT fibroblasts, Gli luciferase reporter luminescence; inhibition, % at 5 µM; 340,000 tested, 0.74% active;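 active = inhibition above about 55%, limit read from the data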;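 also: 0% = DMSO-treated cells and 100% = wells with medium but no cells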
# CHOP UPR activ = activators of apoptotic CHOP UPR arm, primary screen, cell-based, CHO-CHOP luciferase reporter, luminescence, uHTS. UPR activation; percent of tunicamycin response over DMSO baseline. activation, % at 10 µM. AID 449763, 2010. 330,000 tested, 0.34% active;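 active = at 10 µM dose, activation of 40% or more, normalized to positive control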;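 also: 100% = tunicamycin at 10 µg/mL and 0% = DMSO alone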
#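 Assay system: CHO-CHOP cells, stable luciferase reporter of PERK-eIF2a-CHOP signalling / Buffer or medium: F12 plus 10% serum / Compound dosing: one dose, 10 µM in 0.5% DMSO / Times: 6 h compound treatment, 37 °C / Technique: luciferase luminescence / Read-out: % reporter activation, DMSO baseline versus tunicamycin full activation / Benchmarks: tunicamycin and DMSO controls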
# Jurkat NFkB inh = inhibitors of induced NF-kB luciferase reporter, primary screen, TCR NF-kB activation inhibitor project, cell-based, luminescence, uHTS | Jurkat, PMA/ionomycin-induced NF-kB luciferase reporter | inhibition, % at 4 µM | 330,000 tested, 0.53% active | AID 435003, 2010; in the data active = inhibition above about 50%
# CHOP inhibitor = inhibitors of CHOP promoter induction, primary screen, cell-based, unfolded protein response, luciferase reporter; inhibition, % at 10 µM; CHO-K1 CHOP-promoter luciferase, tunicamycin-induced, 15-18 h; 220,000 tested, 3.8% active; AID 2732, 2010;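 active = compounds that reduced the stress-induced luciferase reporter signal by more than about 70% of percent inhibition, limit read from the data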;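 also: 0% = tunicamycin plus vehicle and 100% = wells without tunicamycin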
# Jurkat NFkB conf = PMA/ionomycin-induced NF-kB reporter inhibitors, Jurkat retest, confirmation, T-cell NF-kB inhibitor project, cell-based, luminescence, single concentration. shares compounds with Jurkat NFkB inh. Jurkat NF-kB luciferase, 16 h. inhibition, % at 4 µM. 2,700 tested, 27% active;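 active = inhibition reaching about 45% at 4 µM in either replicate, limit read from the data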;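 also: plate controls were PMA/ionomycin stimulated DMSO wells for no effect and unstimulated DMSO wells for full effect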
# 697 NFkB conf = PMA/ionomycin-induced NF-kB reporter inhibitors, 697 retest, confirmation, B-cell NF-kB inhibitor project, cell-based, luminescence, single concentration | shares compounds with 697 NFkB inh | AID 449746, 2010 | 697 B-cell NF-kB luciferase, 16 h | 2,000 tested, 35% active | inhibition, % at 4 µM; in the data active = inhibition mostly above about 28%, no sharp cut-off; inactive = mostly below about 22%
# Numbers without * were called inactive; i = inactive; nt = no result given.
SMILES,697 NFkB inh,UPR XBP1 act,Gli-Sufu block,CHOP UPR activ,Jurkat NFkB inh,CHOP inhibitor,Jurkat NFkB conf,697 NFkB conf
Cc1ccnc(NC(=O)CCCOc2cc(=O)n(C)c3ccccc23)c1,61*,-1,-119,-3,66*,nt,58*,48*
COc1ccc(OC(C)C(=O)N(C)Cc2nc(-c3ccc(OC)cc3)no2)cc1 (configuration not stated),-21,-1,3,1,-8,nt,nt,nt
O=C(Nc1ccc(N2CCCCC2)c(Cl)c1)c1cccnc1,i,0,-45,6,-153,nt,-48,-267
O=C(Nc1ccc(Cl)cc1)Nc1cccc(C(=O)O)c1,53*,-9,-87,-8,76*,79*,44,32*
COc1ccc2nc(Nc3ccccc3OC)sc2c1,-191,1,-34,4,-195,-9,-123,nt
CC(C)(C)c1ccc(-c2nc(-c3ccncc3)no2)cc1,-355,-3,-39,1,-193,82*,-69,-379
CC(C)C(=O)N1CCC(n2nccc2NC(=O)CCc2ccccc2)CC1,-12,-2,24,-1,6,nt,nt,nt
COCCn1c(C)cc(C(=O)CSc2nc3ccccc3c(=O)n2Cc2ccco2)c1C,-276,-1,-99,5,-159,27,5,-103
N=c1ccn2c(n1)O[C@H]1[C@@H](CO)[C@H](O)O[C@H]12,70*,-5,37,-2,53*,nt,61*,61*
COc1cc(SC)ccc1C(=O)NCCCn1ccnc1,-8,-2,10,2,-7,nt,nt,nt
CCCCOc1ccc(-c2csc(N)n2)cc1[N+](=O)[O-],-86,4,-8,8,-167,36,4,nt
CC1CCCN(C(=S)SCC(=O)c2cc(Br)cc(Br)c2O)C1 (configuration not stated),8,3,12,0,1,10,nt,nt
COC(=O)c1ccccc1NC(=O)CCCn1nc([N+](=O)[O-])cc1C,7,-2,3,1,13,4,nt,nt
COc1cc(OC)c2c(-c3cccc(-c4ccc(N(C)C)cc4)c3)cc(=O)oc2c1,-303,5,41,0,nt,nt,nt,-105
O=C(NCCNCCO)C1(C(F)(F)F)C/C(=C\CCO)CCCO1 (configuration not stated),61*,-1,3,0,54*,nt,83*,58*
Cc1nn(-c2nc3ccccc3[nH]2)c(N)c1-c1ccccc1,-254,11,-87,4,-151,9,-72,-212
Brc1ccccc1-c1nc(-c2ccccc2)no1,-303,-6,nt,-2,-153,52,-98,-329
CCOC(=O)c1sc(NC(=O)Nc2ccccc2Cl)cc1C,-420,4,-133,6,-277,80*,-171,i
O=c1c2ccccc2oc2ccc(-c3ccc4cc[nH]c4c3)cc12,-498,-4,-152,2,-3,nt,nt,i
COc1ccc(S(=O)(=O)N(CC(=O)NN=C2CCN(C)CC2)c2cc(Cl)ccc2OC)cc1OC,19,-1,23,5,-1,nt,nt,nt
COc1ccc(C(NC(=O)C(C)C)c2ccc3cccnc3c2O)cc1 (configuration not stated),-22,6,51,0,61*,79*,65*,nt
CCN1CCN(CCCNC(=O)CCC(=O)N2CC(C)Oc3ccc(C)cc32)CC1 (configuration not stated),0,-3,-7,-1,4,nt,nt,nt
COc1ccc(S(=O)(=O)Nc2ccccc2C(=O)NC2CC2)cc1NC(C)=O,12,0,-4,-1,9,nt,nt,nt
COc1ccc(Nc2cc(C)nc(NCc3ccccc3)n2)cc1,-18,5,36,7,35,63,nt,nt
Cc1ccc(C(=O)Nc2cccc(C(F)(F)F)c2)cc1NC(=O)c1ccno1,60*,-2,20,-1,51*,54,87*,61*
SMILES,697 NFkB inh,UPR XBP1 act,Gli-Sufu block,CHOP UPR activ,Jurkat NFkB inh,CHOP inhibitor,Jurkat NFkB conf,697 NFkB conf
Cc1cc2sc(NC(=O)c3ccco3)nc2cc1Cl,-360,-7,-91,1,-127,nt,nt,-284
O/C(=C\c1ccc2ccccc2n1)c1ccc(O)cc1O,-186,-2,-76,1,-170,0,-15,nt
O=c1c2ccccc2oc2ccc(C#CC3(O)CCCCC3)cc12,-180,-3,28,-3,-161,nt,15,nt
CC(C)COc1cccc(-c2cc(C(=O)N/N=C/c3ccncc3)c3ccccc3n2)c1,i,0,-44,8,8,nt,nt,i
Cc1ccc(C)c(NC(=O)c2ccc3ccccc3n2)c1,-283,-3,-74,5,-177,80*,-98,-189
CCOC(=O)c1c(C)[nH]c(C(=O)OCc2ccccc2F)c1C,-196,8,-72,7,-166,nt,-115,nt
Cc1ccccc1NC(=O)c1ccccc1NC(=O)c1cccs1,10,1,2,-1,8,nt,nt,nt
COc1ccc(C(=O)NCCSc2ccccc2)cc1,-204,-2,-97,-2,-212,-3,-99,nt
Clc1ccc(CSc2nnc(-c3c[nH]c4ccccc34)o2)cc1,-4,-1,-22,3,-10,48,nt,nt
COc1cccc(N2CCN(C(=O)c3ccc(CS(=O)c4ccccc4Cl)o3)CC2)c1 (configuration not stated),-35,8,44,0,56*,nt,53*,nt
CCN=C(NCC)SC1CC(=O)N(c2cccc(OC)c2)C1=O (configuration not stated),4,-5,19,1,12,-2,nt,nt
COc1ccccc1C(=O)Nc1nc2ccccc2[nH]1,69*,-16,75*,-9,91*,nt,93*,67*
N#CC1(c2ccc(NC(=O)c3ccccc3F)cc2)CCCC1,-281,-1,-106,2,-210,13,-166,-214
CCOC(=O)CS(=O)(=O)c1nc(-c2ccc(F)cc2)cc(C(F)(F)F)n1,-4,-11,-6,-7,9,nt,nt,nt
Cc1ccc2nc(-c3ccc(NC(=O)CN4CCN(c5ccccn5)CC4)cc3)sc2c1,-290,3,-96,9,-79,24,nt,-230
